Measured values published in PMC5558854 (Molecular cell, 2017).
Where no end group is shown, it is not given here. [ ]: non-standard residue; d: D form. The star is where a group is joined. FITC = O=C1OC2(c3ccc(O)cc3Oc3cc(O)ccc32)c2ccc(NC(=S)*)cc21; pY = N[C@@H](Cc1ccc(OP(=O)(O)O)cc1)C(=O)O

Key:
Csk^AS [1] = assay: Reconstituted cellular system for Lck activation; format: cell-based; details: HEK 293 cells with CD45, Csk^AS, 3-IB-PP1 5 μM, 1 min, 37 °C, immunoblot
Csk^AS [2] = details: analog-sensitive allele of Csk; ref Schoenborn et al., 2011; cited from earlier work
tyrosine phosphatases = assay: Total protein phosphotyrosine immunoblot after pervanadate treatment; format: cell-based, human; details: J.Lck cells, Lck Y192E/A variants; pervanadate 100 μM; immunoblot (Figure S2B)
Summary of the method: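 Jurkat-derived cells grown in RPMI with 10% FBS and 2 mM glutamine at 37 °C, 5% CO2. Lck-reconstituted lines checked by immunoblot and sequencing. Cells rinsed in RPMI, resuspended at 5 × 10^6 cells/mL and rested 15 min at 37 °C, then left unstimulated or given pervanadate (100 μM). Lysis in 1% NP-40 (final) with […], NaF, EDTA, PMSF, protease inhibitors and PP2 (25 μM). Immunoblot read-out.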

J.Lck cells = assay: Intracellular calcium measurement by flow cytometry; format: cell-based, human; details: J.Lck cells expressing Lck Y192E/A variants; Indo-1 AM, 37 °C, flow cytometry (Figure S2)
[3] = target: GST Lck SH2 protein (human Lck SH2 domain, residues 123-227, WT) (human, UniProt P06239 123-227); assay: fluorescence polarisation
Chain of GST Lck SH2 protein (human Lck SH2 domain, residues 123-227, WT) (P06239 123-227): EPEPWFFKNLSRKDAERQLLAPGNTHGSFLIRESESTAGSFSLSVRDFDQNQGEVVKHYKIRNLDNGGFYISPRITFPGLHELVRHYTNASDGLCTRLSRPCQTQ

[4] = target: GST Lck SH2 Y192E (human Lck SH2 domain, residues 123-227) (human, UniProt P06239 123-227, Y192E); assay: fluorescence polarisation
Chain of GST Lck SH2 Y192E (human Lck SH2 domain, residues 123-227) (P06239 123-227 Y192E): as the sequence (P06239 123-227) above, with Y70E counted along it

CC(C)(C)n1nc(Cc2cccc(I)c2)c2c(N)ncnc21 [3-IB-PP1]
CD8/ζ-chain phosphorylation upon Csk^AS inhibition (Csk^AS [1]; N=3, Lck Y192E/A variants): only a minimal increase | C-terminal tail (Y505) phosphorylation upon Csk^AS inhibition (Csk^AS [1]; CD8/ζ, N=3, Lck Y192F): the Y192F mutant is dephosphorylated by CD45 | inhibition of Csk^AS (Csk^AS [2]): inhibited

pervanadate
Lck autophosphorylation upon pervanadate treatment (tyrosine phosphatases): robust autophosphorylation

C[C@H](CCC(=O)O)C[C@H](C)C[C@H](C)C(=O)/C=C(\O)[C@H](C)C[C@H](C)C/C=C/[C@@H](C)[C@@H](O)[C@@H](C)[C@@H](O)C[C@@H]1CC[C@@](C)([C@H]2CC[C@@](C)([C@@H](C)O)O2)O1 [ionomycin]
calcium response to ionomycin (J.Lck cells): responded robustly

{FITC}-TEGQ[pY]QPQP [FITC-TEGQ[pY]QPQP, phosphopeptide of the Lck C-terminal tail]
binding result [3]: binds | binding result [4]: binds
